In ChEMBL document CHEMBL1147748, “Overlapping, nonidentical binding sites of different classes of nonpeptide antagonists for the human gonadotropin-releasing hormone receptor” (J Med Chem, 2006):

Experiments:
[1] = target: Gonadotropin-releasing hormone receptor (Homo sapiens, UniProt P30968, D302Q); assay: Displacement of [125I]-His5, D-Tyr6]GnRH from mutant GnRHR, GnRHR D302Q
Method in brief: (§1)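 Human GnRH-R (wild type or site-directed point mutant) was transiently expressed in COS-7 cells by electroporation, with cells cultured 36-48 h before membranes were prepared. Membranes (5-20 µg per point) were incubated 2 h at room temperature with 0.3 nM tracer and varying competitor in HEPES pH 7.5, 150 mM NaCl, 0.1% BSA, then filtered and counted.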

[2] = target: Gonadotropin-releasing hormone receptor (Homo sapiens, UniProt P30968, L300A); assay: Displacement of [125I]-His5, D-Tyr6]GnRH from mutant GnRHR, GnRHR L300A; method in brief: as §1
[3] = target: Gonadotropin-releasing hormone receptor (Homo sapiens, UniProt P30968, T190K); assay: Displacement of [125I]-His5, D-Tyr6]GnRH from mutant GnRHR, GnRHR T190K
[4] = target: Gonadotropin-releasing hormone receptor (Homo sapiens, UniProt P30968, S203K); assay: Displacement of [125I]-His5, D-Tyr6]GnRH from mutant GnRHR, GnRHR S203K
[5] = target: Gonadotropin-releasing hormone receptor (Homo sapiens, UniProt P30968, F272L); assay: Displacement of [125I]-His5, D-Tyr6]GnRH from mutant GnRHR, GnRHR F272L; method in brief: as §1
[6] = target: Gonadotropin-releasing hormone receptor (Homo sapiens, UniProt P30968, L300V); assay: Displacement of [125I]-His5, D-Tyr6]GnRH from mutant GnRHR, GnRHR L300V; method in brief: as §1
[7] = target: Gonadotropin-releasing hormone receptor (Homo sapiens, UniProt P30968, Y283F); assay: Displacement of [125I]-His5, D-Tyr6]GnRH from mutant GnRHR, GnRHR Y283F
[8] = target: Gonadotropin-releasing hormone receptor (Homo sapiens, UniProt P30968, H306K); assay: Displacement of [125I]-His5, D-Tyr6]GnRH from mutant GnRHR, GnRHR H306K; method in brief: as §1
[9] = target: Gonadotropin-releasing hormone receptor (Homo sapiens, UniProt P30968, N27E); assay: Displacement of [125I]-His5, D-Tyr6]GnRH from mutant GnRHR, GnRHR N27E; method in brief: as §1
[10] = target: Gonadotropin-releasing hormone receptor (Homo sapiens, UniProt P30968, F309L); assay: Displacement of [125I]-His5, D-Tyr6]GnRH from mutant GnRHR, GnRHR F309L; method in brief: as §1
[11] = target: Gonadotropin-releasing hormone receptor (Homo sapiens, UniProt P30968, F313L); assay: Displacement of [125I]-His5, D-Tyr6]GnRH from mutant GnRHR, GnRHR F313L; method in brief: as §1
[12] = target: Gonadotropin-releasing hormone receptor (Homo sapiens, UniProt P30968, Q189K); assay: Displacement of [125I]-His5, D-Tyr6]GnRH from mutant GnRHR, GnRHR Q189K; method in brief: as §1
[13] = target: Gonadotropin-releasing hormone receptor (Homo sapiens, UniProt P30968, E295K); assay: Displacement of [125I]-His5, D-Tyr6]GnRH from mutant GnRHR, GnRHR E295K; method in brief: as §1
[14] = target: Gonadotropin-releasing hormone receptor (Homo sapiens, UniProt P30968, K191E); assay: Displacement of [125I]-His5, D-Tyr6]GnRH from mutant GnRHR, GnRHR K191E; method in brief: as §1
[15] = target: Gonadotropin-releasing hormone receptor (Homo sapiens, UniProt P30968, H306A); assay: Displacement of [125I]-His5, D-Tyr6]GnRH from mutant GnRHR, GnRHR H306A; method in brief: as §1
[16] = target: Gonadotropin-releasing hormone receptor (Homo sapiens, UniProt P30968, Q189E); assay: Displacement of [125I]-His5, D-Tyr6]GnRH from mutant GnRHR, GnRHR Q189E; method in brief: as §1
[17] = target: Gonadotropin-releasing hormone receptor (Homo sapiens, UniProt P30968, D293E); assay: Displacement of [125I]-His5, D-Tyr6]GnRH from mutant GnRHR, GnRHR D293E; method in brief: as §1
[18] = target: Gonadotropin-releasing hormone receptor (Homo sapiens, UniProt P30968, Y290Q); assay: Displacement of [125I]-His5, D-Tyr6]GnRH from mutant GnRHR, GnRHR Y290Q
[19] = target: Gonadotropin-releasing hormone receptor (Homo sapiens, UniProt P30968, N305K); assay: Displacement of [125I]-His5, D-Tyr6]GnRH from mutant GnRHR, GnRHR N305K; method in brief: as §1
[20] = target: Gonadotropin-releasing hormone receptor (Homo sapiens, UniProt P30968, L112A); assay: Displacement of [125I]-His5, D-Tyr6]GnRH from mutant GnRHR, GnRHR L112A; method in brief: as §1
[21] = target: Gonadotropin-releasing hormone receptor (Homo sapiens, UniProt P30968, S118A); assay: Displacement of [125I]-His5, D-Tyr6]GnRH from mutant GnRHR, GnRHR S118A
[22] = target: Gonadotropin-releasing hormone receptor (Homo sapiens, UniProt P30968, S186K); assay: Displacement of [125I]-His5, D-Tyr6]GnRH from mutant GnRHR, GnRHR S186K
[23] = target: Gonadotropin-releasing hormone receptor (Homo sapiens, UniProt P30968, N305D); assay: Displacement of [125I]-His5, D-Tyr6]GnRH from mutant GnRHR, GnRHR N305D; method in brief: as §1
[24] = target: Gonadotropin-releasing hormone receptor (Homo sapiens, UniProt P30968, S124A); assay: Displacement of [125I]-His5, D-Tyr6]GnRH from mutant GnRHR, GnRHR S124A
[25] = target: Gonadotropin-releasing hormone receptor (Homo sapiens, UniProt P30968, T51A); assay: Displacement of [125I]-His5, D-Tyr6]GnRH from mutant GnRHR, GnRHR T51A
[26] = target: Gonadotropin-releasing hormone receptor (Homo sapiens, UniProt P30968, Q189A); assay: Displacement of [125I]-His5, D-Tyr6]GnRH from mutant GnRHR, GnRHR Q189A; method in brief: as §1
[27] = target: Gonadotropin-releasing hormone receptor (Homo sapiens, UniProt P30968, D293N); assay: Displacement of [125I]-His5, D-Tyr6]GnRH from mutant GnRHR, GnRHR D293N; method in brief: as §1
[28] = target: Gonadotropin-releasing hormone receptor (Homo sapiens, UniProt P30968, E295Q); assay: Displacement of [125I]-His5, D-Tyr6]GnRH from mutant GnRHR, GnRHR E295Q; method in brief: as §1
[29] = target: Gonadotropin-releasing hormone receptor (Homo sapiens, UniProt P30968, S203Q); assay: Displacement of [125I]-His5, D-Tyr6]GnRH from mutant GnRHR, GnRHR S203Q
[30] = target: Gonadotropin-releasing hormone receptor (Homo sapiens, UniProt P30968, H182E); assay: Displacement of [125I]-His5, D-Tyr6]GnRH from mutant GnRHR, GnRHR H182E; method in brief: as §1

Sequence of Gonadotropin-releasing hormone receptor (Homo sapiens, UniProt P30968, E295Q) (P30968 whole entry E295Q): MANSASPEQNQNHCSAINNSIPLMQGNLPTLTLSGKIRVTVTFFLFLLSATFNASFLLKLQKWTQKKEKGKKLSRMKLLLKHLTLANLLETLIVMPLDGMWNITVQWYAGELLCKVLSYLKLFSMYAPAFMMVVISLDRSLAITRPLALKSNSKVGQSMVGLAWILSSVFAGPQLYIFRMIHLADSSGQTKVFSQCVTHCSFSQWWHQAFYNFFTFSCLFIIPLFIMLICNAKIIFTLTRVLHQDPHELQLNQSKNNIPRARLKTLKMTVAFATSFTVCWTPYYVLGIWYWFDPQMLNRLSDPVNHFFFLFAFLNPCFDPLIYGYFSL
Sequence of Gonadotropin-releasing hormone receptor (Homo sapiens, UniProt P30968, L300V) (P30968 whole entry L300V): as the sequence (P30968 whole entry E295Q) above, with Q295E, L300V counted along it
Sequence of Gonadotropin-releasing hormone receptor (Homo sapiens, UniProt P30968, F313L) (P30968 whole entry F313L): as the sequence (P30968 whole entry E295Q) above, with Q295E, F313L counted along it
Sequence of Gonadotropin-releasing hormone receptor (Homo sapiens, UniProt P30968, F309L) (P30968 whole entry F309L): as the sequence (P30968 whole entry E295Q) above, with Q295E, F309L counted along it
Sequence of Gonadotropin-releasing hormone receptor (Homo sapiens, UniProt P30968, Y283F) (P30968 whole entry Y283F): as the sequence (P30968 whole entry E295Q) above, with Y283F, Q295E counted along it
Sequence of Gonadotropin-releasing hormone receptor (Homo sapiens, UniProt P30968, H306K) (P30968 whole entry H306K): as the sequence (P30968 whole entry E295Q) above, with Q295E, H306K counted along it
Sequence of Gonadotropin-releasing hormone receptor (Homo sapiens, UniProt P30968, D293N) (P30968 whole entry D293N): as the sequence (P30968 whole entry E295Q) above, with D293N, Q295E counted along it
Sequence of Gonadotropin-releasing hormone receptor (Homo sapiens, UniProt P30968, K191E) (P30968 whole entry K191E): as the sequence (P30968 whole entry E295Q) above, with K191E, Q295E counted along it
Sequence of Gonadotropin-releasing hormone receptor (Homo sapiens, UniProt P30968, T51A) (P30968 whole entry T51A): as the sequence (P30968 whole entry E295Q) above, with T51A, Q295E counted along it
Sequence of Gonadotropin-releasing hormone receptor (Homo sapiens, UniProt P30968, Q189A) (P30968 whole entry Q189A): as the sequence (P30968 whole entry E295Q) above, with Q189A, Q295E counted along it
Sequence of Gonadotropin-releasing hormone receptor (Homo sapiens, UniProt P30968, Y290Q) (P30968 whole entry Y290Q): as the sequence (P30968 whole entry E295Q) above, with Y290Q, Q295E counted along it
Sequence of Gonadotropin-releasing hormone receptor (Homo sapiens, UniProt P30968, S118A) (P30968 whole entry S118A): as the sequence (P30968 whole entry E295Q) above, with S118A, Q295E counted along it
Sequence of Gonadotropin-releasing hormone receptor (Homo sapiens, UniProt P30968, N305D) (P30968 whole entry N305D): as the sequence (P30968 whole entry E295Q) above, with Q295E, N305D counted along it
Sequence of Gonadotropin-releasing hormone receptor (Homo sapiens, UniProt P30968, S203Q) (P30968 whole entry S203Q): as the sequence (P30968 whole entry E295Q) above, with S203Q, Q295E counted along it

## COc1c(C)cc(-c2[nH]c3ccc(C(C)(C)C(=O)N(CC(C)C)CC(C)C)cc3c2[C@H](C)CNCCc2ccccc2)cc1C
[1]
  IC50: 20.6 nM
[2]
  IC50: 87.9 nM
[3]
  IC50: 19.8 nM
[4]
  IC50: 14.6 nM
[5]
  IC50: 16.9 nM
[6]
  IC50: 164 nM
[7]
  IC50: 108 nM
[8]
  IC50: 101 nM
[9]
  IC50: 10.8 nM
[10]
  IC50: 60.1 nM
[11]
  IC50: 623 nM
[12]
  IC50: 15.8 nM
[13]
  IC50: 9.6 nM
[14]
  IC50: 11 nM
[15]
  IC50: 23.3 nM
[16]
  IC50: 15.7 nM
[17]
  IC50: 27.2 nM
[18]
  IC50: 229 nM
[19]
  IC50: 3.7 nM
[20]
  IC50: 22.4 nM
[21]
  IC50: 46.8 nM
[22]
  IC50: 13.1 nM
[23]
  IC50: 46.5 nM
[24]
  IC50: 21.3 nM
[25]
  IC50: 15.8 nM
[26]
  IC50: 10 nM
[27]
  IC50: 32.6 nM
[28]
  IC50: 15.2 nM
[29]
  IC50: 15.7 nM
[30]
  IC50: 7.6 nM

## CC(C)C[C@H](NC(=O)[C@@H](Cc1ccc(O)cc1)NC(=O)[C@H](Cc1c[nH]cn1)NC(=O)[C@H](CO)NC(=O)[C@H](Cc1c[nH]c2ccccc12)NC(=O)[C@H](Cc1c[nH]cn1)NC(=O)[C@@H]1CCC(=O)N1)C(=O)N[C@@H](CCCN=C(N)N)C(=O)N1CCC[C@H]1C(=O)NCC(N)=O
[1]
  IC50: 26.5 nM
[2]
  IC50: 18.2 nM
[3]
  IC50: 3.7 nM
[4]
  IC50: 3.1 nM
[5]
  IC50: 4.4 nM
[6]
  IC50: 6.5 nM
[7]
  IC50: 316 nM
[8]
  IC50: 66.2 nM
[9]
  IC50: 3.8 nM
[10]
  IC50: 37.7 nM
[11]
  IC50: 5.6 nM
[12]
  IC50: 2.4 nM
[13]
  IC50: 3.1 nM
[14]
  IC50: 3.7 nM
[15]
  IC50: 50.6 nM
[16]
  IC50: 16.7 nM
[17]
  IC50: 6.1 nM
[18]
  IC50: 192 nM
[19]
  IC50: 12.4 nM
[20]
  IC50: 2.5 nM
[21]
  IC50: 3.3 nM
[22]
  IC50: 4.1 nM
[23]
  IC50: 41.1 nM
[24]
  IC50: 3.9 nM
[25]
  IC50: 3.1 nM
[26]
  IC50: 2.4 nM
[27]
  IC50: 4.7 nM
[28]
  IC50: 2.4 nM
[29]
  IC50: 2.9 nM
[30]
  IC50: 3.6 nM
